ChEMBL document CHEMBL1177718, “Phosphoramidate ProTides of 2'-C-methylguanosine as highly potent inhibitors of hepatitis C virus. Study of their in vitro and in vivo properties” (J Med Chem, 2010)

What was measured:
[1] = Selectivity index, […] for human HepG2 cells
[2] = Cytotoxicity against human HuH7 cells after 72 hrs by celltiter-glo assay; format: cell-based, Huh-7
How it was run: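 Replicon 1b Huh7 cells seeded 2 × 10⁴/well; after 24 h, 11 serial 2× dilutions from 100 μM (three repeats each) with no-compound control; 72 h at 37 °C, CO₂, log-phase growth; viability by CellTiter-Glo luminescence; CC₅₀ = concentration giving 50% signal.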

Homo sapiens [3] = species: Homo sapiens; test: Metabolic stability in human plasma assessed as compound remaining at 1 ug/ml after 4 hrs
[4] = Metabolic stability in mouse plasma assessed as compound remaining at 1 ug/ml after 30 mins; format: ADME, cell-free; settings: read-out: Stability
[5] = Selectivity index, […] for human HEK293 cells
Liver [6] = test: AUC (0 to 24 hrs) in ICR mouse liver at 50 mg/kg, po by LC-MS/MS analysis; format: ADME, organism-based; parameters: time < 24 hr, dose 50 mg/kg, route oral; settings: in vivo
[7] = Selectivity index, […] for human Caco-2 cells
[8] = Metabolic stability in dog plasma assessed as compound remaining at 1 ug/ml after 4 hrs; format: ADME, cell-free, Canis lupus familiaris; settings: read-out: Stability
How it was run: (§1)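 Duplicate incubations; compound at final 1 μg/mL in plasma preincubated and kept at […]; samples taken at 30 or 240 min, quenched with ice-cold acetonitrile, centrifuged, supernatant diluted with water; parent quantified by LC-MS/MS (Polar-RP column, formic acid water/acetonitrile gradient, positive ion mode); % remaining reported.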

[9] = Metabolic stability in cynomolgus monkey plasma assessed as compound remaining at 1 ug/ml after 4 hrs; format: ADME, cell-free, Macaca fascicularis; settings: read-out: Stability; how it was run: as §1
[10] = Cytotoxicity against human HEL cells after 72 hrs by celltiter-glo assay; format: cell-based
How it was run: (§2)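 Cells kept in log phase of growth throughout the cytotoxicity experiments.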

Homo sapiens [11] = species: Homo sapiens; test: Metabolic stability in human plasma assessed as compound remaining at 1 ug/ml after 30 mins
[12] = Metabolic stability in mouse plasma assessed as compound remaining at 1 ug/ml after 4 hrs; format: ADME, cell-free; settings: read-out: Stability
[13] = Selectivity index, […] for human HEL cells
[14] = Selectivity index, […] for human MT4 cells
Liver [15] = test: Dose normalized AUC in ICR mouse liver at 50 mg/kg, po by LC-MS/MS analysis; format: ADME, organism-based; parameters: dose 50 mg/kg, route oral; settings: in vivo
[16] = Cytotoxicity against rat IEC6 cells after 72 hrs by celltiter-glo assay; format: cell-based; how it was run: as §2
Hepatitis C virus = test: Antiviral activity against HCV1b infected in human HuH7 cells assessed as inhibition of viral replication after 48 hrs by luciferase reporter gene assay; format: functional, organism-based, Hepacivirus hominis; settings: genotype 1b, Huh-7, 48 h
How it was run: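 Huh7 cells carrying genotype 1b bicistronic subgenomic replicon, seeded 2 × 10⁴/well without G-418; compounds added 18-24 h later, 48 h exposure; 3× or 4× serial dilutions over 0.0001-10 μM in triplicate/quadruplicate; Renilla luciferase read-out versus untreated cells; EC₅₀ by four-parameter sigmoidal nonlinear regression; at least three independent assays.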

Plasma = test: Dose normalized AUC in ICR mouse plasma at 50 mg/kg, po by LC-MS/MS analysis; format: ADME, organism-based; parameters: dose 50 mg/kg, route oral; settings: in vivo
[17] = Cytotoxicity against human Caco-2 cells after 72 hrs by celltiter-glo assay; format: cell-based; how it was run: as §2
[18] = Metabolic stability in rat plasma assessed as compound remaining at 1 ug/ml after 30 mins; format: ADME, cell-free; settings: read-out: Stability; how it was run: as §1
[19] = Metabolic stability in dog plasma assessed as compound remaining at 1 ug/ml after 30 mins; format: ADME, cell-free, Canis lupus familiaris; settings: read-out: Stability; how it was run: as §1
[20] = Cmax in ICR mouse plasma at 50 mg/kg, po by LC-MS/MS analysis; format: ADME, organism-based; parameters: dose 50 mg/kg, route oral
[21] = Cytotoxicity against human HEK293 cells after 72 hrs by celltiter-glo assay; format: cell-based; how it was run: as §2
[22] = Selectivity index, […] for human CEM cells; parameters: species or system CCRF-CEM
[23] = Cytotoxicity against human MT4 cells after 72 hrs by celltiter-glo assay; format: cell-based; how it was run: as §2
[24] = Metabolic stability in cynomolgus monkey plasma assessed as compound remaining at 1 ug/ml after 30 mins; format: ADME, cell-free, Macaca fascicularis; settings: read-out: Stability; how it was run: as §1
[25] = Cytotoxicity against human HepG2 cells after 72 hrs by celltiter-glo assay; format: cell-based; how it was run: as §2
[26] = Selectivity index, […] for human HuH7 cells; parameters: species or system Huh-7
[27] = Metabolic stability in rat plasma assessed as compound remaining at 1 ug/ml after 4 hrs; format: ADME, cell-free; settings: read-out: Stability; how it was run: as §1
Liver [28] = test: AUC (0 to 6 hrs) in ICR mouse liver at 50 mg/kg, po by LC-MS/MS analysis; format: ADME, organism-based; parameters: time < 6 hr, dose 50 mg/kg, route oral; settings: in vivo
[29] = Cytotoxicity against human CEM cells after 72 hrs by celltiter-glo assay; format: cell-based, CCRF-CEM; how it was run: as §2
[30] = Selectivity index, […] for rat IEC-6 cells
[31] = Metabolic stability in dog liver S9 fraction assessed as compound remaining at 10 uM after 30 mins by HPLC analysis in presence of NADP; format: ADME, subcellular, Canis lupus familiaris; settings: read-out: Stability
[32] = Metabolic stability in dog intestine S9 fraction assessed as compound remaining at 10 uM after 30 mins by HPLC analysis in presence of NADP; format: ADME, tissue-based, Canis lupus familiaris; settings: read-out: Stability
[33] = Metabolic stability in dog intestine S9 fraction assessed as compound remaining at 10 uM after 30 mins by HPLC analysis in absence of NADP; format: ADME, tissue-based, Canis lupus familiaris; settings: read-out: Stability
[34] = Metabolic stability in human intestine S9 fraction assessed as compound remaining at 10 uM after 30 mins by HPLC analysis in presence of NADP; format: ADME, tissue-based; settings: read-out: Stability
[35] = Metabolic stability in dog liver S9 fraction assessed as compound remaining at 10 uM after 30 mins by HPLC analysis in absence of NADP; format: ADME, subcellular, Canis lupus familiaris; settings: read-out: Stability
[36] = Metabolic stability in human liver S9 fraction assessed as compound remaining at 10 uM after 30 mins by HPLC analysis in absence of NADP; format: ADME, subcellular; settings: read-out: Stability
[37] = Metabolic stability in human intestine S9 fraction assessed as compound remaining at 10 uM after 30 mins by HPLC analysis in absence of NADP; format: ADME, tissue-based; settings: read-out: Stability
[38] = Metabolic stability in human liver S9 fraction assessed as compound remaining at 10 uM after 30 mins by HPLC analysis in presence of NADP; format: ADME, subcellular; settings: read-out: Stability
[39] = Metabolic stability in cynomolgus monkey liver S9 fraction assessed as compound remaining at 10 uM after 30 mins by HPLC analysis in presence of NADP; format: ADME, subcellular, Macaca fascicularis; settings: read-out: Stability
[40] = Metabolic stability in rat intestine S9 fraction assessed as compound remaining at 10 uM after 30 mins by HPLC analysis in absence of NADP; format: ADME, tissue-based; settings: read-out: Stability
[41] = Metabolic stability in rat liver S9 fraction assessed as compound remaining at 10 uM after 30 mins by HPLC analysis in absence of NADP; format: ADME, subcellular; settings: read-out: Stability
[42] = Metabolic stability in cynomolgus monkey liver S9 fraction assessed as compound remaining at 10 uM after 30 mins by HPLC analysis in absence of NADP; format: ADME, subcellular, Macaca fascicularis; settings: read-out: Stability
[43] = Metabolic stability in rat intestine S9 fraction assessed as compound remaining at 10 uM after 30 mins by HPLC analysis in presence of NADP; format: ADME, tissue-based; settings: read-out: Stability
[44] = Metabolic stability in cynomolgus monkey intestine S9 fraction assessed as compound remaining at 10 uM after 30 mins by HPLC analysis in presence of NADP; format: ADME, tissue-based, Macaca fascicularis; settings: read-out: Stability
[45] = Metabolic stability in rat liver S9 fraction assessed as compound remaining at 10 uM after 30 mins by HPLC analysis in presence of NADP; format: ADME, subcellular; settings: read-out: Stability
[46] = Metabolic stability in cynomolgus monkey intestine S9 fraction assessed as compound remaining at 10 uM after 30 mins by HPLC analysis in absence of NADP; format: ADME, tissue-based, Macaca fascicularis; settings: read-out: Stability

Structure (SMILES): C[C@H](NP(=O)(OC[C@H]1O[C@@H](n2cnc3c(=O)[nH]c(N)nc32)[C@](C)(O)[C@@H]1O)Oc1cccc2ccccc12)C(=O)O[C@@H](C)c1ccccc1 (some centres not stated)
- Selectivity Index [1]: >=1000
- CC50 at 72 h [2]: > 100 µM
- remaining at 4 h, 1 ug/ml (Homo sapiens [3]): 99%
- remaining at 0.5 h, 1 ug/ml [4]: 3.1%
- Selectivity Index [5]: >=1000
- AUC (Liver [6]): 5390 ng·h/g
- Selectivity Index [7]: >=1000
- remaining at 4 h, 1 ug/ml [8]: 92%
- remaining at 4 h, 1 ug/ml [9]: 100%
- CC50 at 72 h [10]: > 100 µM
- remaining at 0.5 h, 1 ug/ml (Homo sapiens [11]): 100%
- remaining at 4 h, 1 ug/ml [12]: 0%
- Selectivity Index [13]: >=1000
- Selectivity Index [14]: >=1000
- AUC (Liver [15]): 108 ng·h/g
- CC50 at 72 h [16]: > 100 µM
- EC50 (Hepatitis C virus): 0.08 µM
- AUC (Plasma): 85 ng·h/mL
- CC50 at 72 h [17]: > 100 µM
- remaining at 0.5 h, 1 ug/ml [18]: 0.8%
- remaining at 0.5 h, 1 ug/ml [19]: 97%
- Cmax [20]: 1380 ng/mL
- CC50 at 72 h [21]: > 100 µM
- Selectivity Index [22]: >=1000
- CC50 at 72 h [23]: 87 µM
- remaining at 0.5 h, 1 ug/ml [24]: 100%
- CC50 at 72 h [25]: > 100 µM
- Selectivity Index [26]: >=1000
- remaining at 4 h, 1 ug/ml [27]: 0%
- AUC (Liver [28]): 2596 ng·h/g
- CC50 at 72 h [29]: 82 µM
- Selectivity Index [30]: >=1000

Structure (SMILES): C[C@@]1(O)[C@H](O)[C@@H](COP(=O)(N[C@@H](Cc2ccccc2)C(=O)OCc2ccccc2)Oc2cccc3ccccc23)O[C@H]1n1cnc2c(=O)[nH]c(N)nc21 (some centres not stated)
- CC50 at 72 h [2]: > 100 µM
- remaining at 0.5 h, 1 ug/ml [4]: 1%
- remaining at 0.5 h, 10 µM [31]: 4%
- remaining at 0.5 h, 10 µM [32]: 0%
- EC50 (Hepatitis C virus): 1.2 µM
- remaining at 0.5 h, 10 µM [33]: 0%
- remaining at 0.5 h, 10 µM [34]: 0%
- remaining at 0.5 h, 10 µM [35]: 15%
- remaining at 0.5 h, 10 µM [36]: 20%
- remaining at 0.5 h, 10 µM [37]: 5%
- remaining at 0.5 h, 10 µM [38]: 0%

Structure (SMILES): C[C@H](NP(=O)(OC[C@H]1O[C@@H](n2cnc3c(=O)[nH]c(N)nc32)[C@](C)(O)[C@@H]1O)Oc1cccc2ccccc12)C(=O)OCc1ccccc1 (some centres not stated)
- CC50 at 72 h [2]: > 100 µM
- remaining at 0.5 h, 10 µM [39]: 0%
- remaining at 0.5 h, 1 ug/ml [4]: 1.1%
- remaining at 0.5 h, 10 µM [40]: 46%
- remaining at 0.5 h, 10 µM [41]: 0%
- remaining at 0.5 h, 1 ug/ml (Homo sapiens [11]): 58%
- remaining at 0.5 h, 10 µM [42]: 32%
- remaining at 0.5 h, 10 µM [43]: 30%
- remaining at 0.5 h, 10 µM [44]: 0%
- EC50 (Hepatitis C virus): 0.062 µM
- remaining at 0.5 h, 1 ug/ml [18]: 1.3%
- remaining at 0.5 h, 1 ug/ml [19]: 67%
- remaining at 0.5 h, 10 µM [34]: 0%
- remaining at 0.5 h, 10 µM [45]: 0%
- remaining at 0.5 h, 1 ug/ml [24]: 54%
- remaining at 0.5 h, 10 µM [36]: 41%
- remaining at 0.5 h, 10 µM [37]: 49%
- remaining at 0.5 h, 10 µM [46]: 30%
- remaining at 0.5 h, 10 µM [38]: 27%
